Results on 6 compounds are retold here after ChEMBL document CHEMBL3271976, “Cardenolide analogues. 2. 22-Methylenecard-14-enolides” (J Med Chem, 1977).

Molecules are shown by their SMILES. Calls of active or inactive are those of the source. No cut-off for these calls is given here.

A short description of data set [1]: Inhibition of rat brain sodium/potassium-transporting ATPase after 10 mins in presence of Mg2+ and Na+. The note with it: read-out: I50. Summed up:
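Rat brain Na+,K+-ATPase. The steroid was added to enzyme medium lacking K+ and preincubated 10 min, then KCl was added to start Na+,K+-ATPase activity. Basal activity from tubes with Mg2+ and Na+ only was subtracted from activity with Mg2+, Na+ and K+. I50 (M) is from two to four runs.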

Data set [2] can be described thus: Solubility of the compound in propylene glycol. In kind it is physicochemical.
Data set [3] can be described thus: Inhibition of rat brain sodium/potassium-transporting ATPase in presence of Mg2+ and Na+. To be noted: read-out: I50. The gist of the method:
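Rat brain Na+,K+-ATPase assayed with no preincubation of steroid and enzyme. Na+,K+-dependent activity was taken as activity with Mg2+, Na+ and K+ minus basal activity from tubes with Mg2+ and Na+ only. I50 (M) is from two to four runs.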

For a further data set, the species on record is Cavia porcellus. Briefly: Inotropic activity at guinea pig left atria sodium/potassium-transporting ATPase up to 10^-4 M.

On to `C=C1C(=O)OC[C@H]1[C@H]1CC=C2[C@@H]3CC[C@@H]4C[C@@H](O)CC[C@]4(C)[C@H]3CC[C@@]21C`, for which the IC50 in data set [1] and in data set [3] was greater than 100 µM throughout. Moreover, the solubility result in data set [2] was “Insoluble”. Besides, in the data set listed under Cavia porcellus, the outcome was inactive.
In the case of `C=C1C(=O)OC[C@@H]1[C@H]1CC=C2[C@@H]3CC[C@@H]4C[C@@H](O)CC[C@]4(C)[C@H]3CC[C@@]21C`, the solubility result in data set [2] is “Insoluble”. The outcome in the data set listed under Cavia porcellus was inactive.
In the case of `C[C@@H]1O[C@@H](O[C@H]2C[C@@H](O)[C@]3(CO)[C@H]4[C@H](O)C[C@]5(C)[C@@H](C6=CC(=O)OC6)CC[C@]5(O)[C@@H]4CC[C@]3(O)C2)[C@H](O)[C@H](O)[C@H]1O` [OUABAIN], the IC50 was determined as 0.04 µM in data set [1] and 0.5 µM in data set [3].
Turning to `C[C@]12CC[C@H](O)C[C@H]1CC[C@H]1C3=CC[C@H](C4=CC(=O)OC4)[C@@]3(C)CC[C@@H]12`, the IC50 was found to be 40 µM in data set [1] and 63 µM in data set [3]. Moreover, the solubility result in data set [2] was “Insoluble”. For the same compound, the outcome in the data set listed under Cavia porcellus was inactive.
`C[C@]12CC[C@H](O)C[C@H]1CC[C@@H]1[C@@H]2CC[C@]2(C)[C@@H](C3=CC(=O)OC3)CC[C@]12O` [DIGITOXIGENIN]: the results for the IC50 in data set [1] and in data set [3] were 0.5 µM and 0.46 µM, respectively.
Take `C[C@H]1O[C@@H](O[C@H]2[C@@H](O)C[C@H](O[C@H]3[C@@H](O)C[C@H](O[C@H]4CC[C@@]5(C)[C@H](CC[C@@H]6[C@@H]5CC[C@]5(C)[C@@H](C7=CC(=O)OC7)CC[C@]65O)C4)O[C@@H]3C)O[C@@H]2C)C[C@H](O)[C@@H]1O` [DIGITOXIN]: the IC50 in data set [1] amounted to 0.24 µM; in data set [3], 0.7 µM.
